Source: ChEMBL document CHEMBL1138426, “Synthesis and DNA-binding ability of C2R-fluoro substituted DC-81 and its dimers” (Bioorg Med Chem Lett, 2007)

Legend:
[1] = tested on: DNA; test: Binding affinity to calf thymus DNA at 1:5 (compound:DNA) molar ratio in pH 7.0, 37 degC after 18 hrs by thermal denaturation study; format: nucleic-acid assay; conditions: Bos taurus
Procedure, shortened: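 Thermal denaturation of calf thymus DNA at pH 7.00 ± 0.01. The buffer was aqueous sodium phosphate (10 mM sodium phosphate + 1 mM EDTA). DNA was 100 μM and compound 20 μM, a 1:5 molar ratio. The mix was incubated at 37 °C for 0, 18 or 36 h before melting. ΔTm is the shift from the Tm of DNA alone (mean of 10 determinations), ±0.1–0.2 °C.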

[2] = tested on: DNA; test: Binding affinity to calf thymus DNA at 1:5 (compound:DNA) molar ratio in pH 7.0, 37 degC after 36 hrs by thermal denaturation study; conditions: Bos taurus

| Compound | ΔTm [1] [°C] | ΔTm [2] [°C] |
| --- | --- | --- |
| COc1cc2c(cc1OCCCCCOc1cc3c(cc1OC)C(=O)N1C[C@H](F)C[C@H]1C=N3)N=C[C@@H]1C[C@@H](F)CN1C2=O | 16.9 | 18.8 |
| COc1cc2c(cc1O)N=C[C@@H]1CCCN1C2=O | 0.7 | 0.7 |
| COc1cc2c(cc1OCCCOc1cc3c(cc1OC)C(=O)N1C[C@H](F)C[C@H]1C=N3)N=C[C@@H]1C[C@@H](F)CN1C2=O | 5.2 | 6.2 |
| COc1cc2c(cc1OCCCCOc1cc3c(cc1OC)C(=O)N1C[C@H](F)C[C@H]1C=N3)N=C[C@@H]1C[C@@H](F)CN1C2=O | 12.4 | 14 |
| COc1cc2c(cc1O)N=C[C@@H]1C[C@@H](F)CN1C2=O | 2.1 | 2.3 |
| COc1cc2c(cc1OCCCOc1cc3c(cc1OC)C(=O)N1CCC[C@H]1C=N3)N=C[C@@H]1CCCN1C2=O | 15.1 | – |
